Measured values of several laboratories.
FLT3: Receptor-type tyrosine-protein kinase FLT3 (FLT3, Homo sapiens, UniProt P36888)
FLT3 D835Y: Receptor-type tyrosine-protein kinase FLT3 (FLT3, Homo sapiens, UniProt P36888, D835Y)
FLT3 D835H: Receptor-type tyrosine-protein kinase FLT3 (FLT3, Homo sapiens, UniProt P36888, D835H)
FLT3 R834Q: Receptor-type tyrosine-protein kinase FLT3 (FLT3, Homo sapiens, UniProt P36888, R834Q)
FLT3 D835V: Receptor-type tyrosine-protein kinase FLT3 (FLT3, Homo sapiens, UniProt P36888, D835V)
FLT3 K663Q: Receptor-type tyrosine-protein kinase FLT3 (FLT3, Homo sapiens, UniProt P36888, K663Q)
FLT3 autoinhibited: Receptor-type tyrosine-protein kinase FLT3, autoinhibited (FLT3, Homo sapiens, UniProt P36888)
FLT3 N841I: Receptor-type tyrosine-protein kinase FLT3 (FLT3, Homo sapiens, UniProt P36888, N841I)

| Compound | target | read-out | method | tested at | remaining binding [%] |
| --- | --- | --- | --- | --- | --- |
| c1ccc(N2CCN(Cc3nc4ccccc4[nH]3)CC2)nc1 | FLT3 | binding | competition with immobilised ligand | 1 µM | 100 |
| CN(c1nccc(-c2cnn3ncccc23)n1)C1CC1 | FLT3 D835Y | binding |  | 1 µM | 85 |
| CN1CCN(c2ccc(Nc3nccc(-c4ccccc4)n3)cc2C(F)(F)F)CC1 | FLT3 D835H | binding |  | 10 µM | 0.2 |
| C[C@@H]1CN(c2ccc3ncc(-c4ccc5[nH]nc(C6CC6)c5c4)n3n2)C[C@H](C)O1 | FLT3 | binding | competition with immobilised ligand | 50 nM | 31 |
| Cc1c(NC(=O)c2cc(C(N)=O)nc3cc(F)ccc23)c(C(F)(F)F)nn1Cc1ccc(C(C)(C)C)cc1 | FLT3 R834Q | cell-free assay | competition with immobilised ligand | 1 µM | 100 |
| FC(F)(F)Oc1cccc(-c2cnc3ccc(-c4ccncc4)nn23)c1 | FLT3 | cell-free assay | competition with immobilised ligand | 5 µM | 3.6 |
| O=C(c1ccc(Nc2ncc(Cl)c(-c3ccc(Cl)s3)n2)cc1)N1CCC(N2CCCC2)CC1 | FLT3 | binding | competition with immobilised ligand | 1 µM | 10 |
| O=C(NC1CCC1)c1ccc2nc(-c3cccc(NS(=O)(=O)NCCN4CCCCC4)c3)cn2c1 | Receptor-type tyrosine-protein kinase FLT3 (FLT3, Homo sapiens, UniProt P36888, F691L/ITD) | cell-free assay | competition with immobilised ligand | 10 µM | 80 |
| Nc1ncc2c(n1)-c1c([nH]c3ccc(C#CC4CC4)cc13)CCCC2 | FLT3 D835V | binding | competition with immobilised ligand | 1 µM | 92 |
| COc1ccnn2ncc(-c3ccnc(N(C)C)n3)c12 | FLT3 K663Q | binding |  | 1 µM | 100 |
| O=C(NCCCN1CCOCC1)c1ccc(Nc2nccc(-c3cc4ccccc4s3)n2)cc1 | FLT3 R834Q | binding | competition with immobilised ligand | 1 µM | 43 |
| CC1CCCN1c1nccc(-c2cnn3ncccc23)n1 (centres unmarked) | FLT3 D835Y | binding |  | 1 µM | 100 |
| C[C@@H](c1ccc(-n2cnc3c(N)ncnc32)cc1)N1CCc2nn(C)c(Cc3ccccc3)c2C1=O | FLT3 R834Q | binding | competition with immobilised ligand | 0.1 µM | 88 |
| COc1ncc2cc3ccccc3nc2c1C#N | FLT3 D835H | cell-free assay | competition with immobilised ligand | 5 µM | 89 |
| CCN1CCN(Cc2ccc(C(=O)Nc3ccc(C)c(Oc4ccc5c(c4)CC(=O)N5)c3)cc2C(F)(F)F)CC1 | FLT3 R834Q | binding | competition with immobilised ligand | 1 µM | 100 |
| O=C(Nc1c[nH]nc1C(=O)NC1CCNCC1)c1cc(F)cc(F)c1 | FLT3 D835Y | binding | competition with immobilised ligand | 1 µM | 89 |
| C=CC(=O)N1CCC(C(=O)NCC(=O)N2CCN(c3nc(-c4cnc(N)nc4C(F)F)nc(N4CCOCC4)n3)CC2)CC1 | FLT3 autoinhibited | binding | competition with immobilised ligand | 1 µM | 99 |
| CC1=C(C#N)C(c2ccc3c(c2)c(NC(=O)c2ccccc2C)nn3C)C(C#N)=C(C)N1 | FLT3 N841I | cell-free assay | competition with immobilised ligand | 1 µM | 74 |
| O=C(c1ccc(Nc2nccc(-c3cc4ccccc4s3)n2)cc1)N1CCC(N2CCCC2)CC1 | FLT3 D835Y | binding | competition with immobilised ligand | 1 µM | 28 |

| Compound | target | read-out | method | tested at | remaining binding [%] |
| --- | --- | --- | --- | --- | --- |
| O=C(NCC1CCOCC1)c1n[nH]cc1NC(=O)c1c(F)cccc1F | FLT3 N841I | binding | competition with immobilised ligand | 1 µM | 100 |
| CNC(=O)[C@@H]1CC[C@@H](n2c(-c3ccc4cnccc4c3)nc3ccc(C(=O)NCc4cccc(C(N)=O)c4)cc32)C1 | FLT3 N841I | binding | competition with immobilised ligand | 1 µM | 100 |
| O=c1nc(-c2ccccn2)sc2ccccc12 | FLT3 | binding | competition with immobilised ligand | 1 µM | 93 |
| c1cncc(-c2cccc(Nc3nccc(NC4CCCCC4)n3)c2)c1 | FLT3 R834Q | binding | competition with immobilised ligand | 10 µM | 5.5 |
| Cc1noc([C@H]2C[C@@H](c3ccc(C(F)(F)F)cc3)CN(C(=O)N3CCS(=O)(=O)C3)C2)n1 | FLT3 autoinhibited | cell-free assay | competition with immobilised ligand | 1 µM | 100 |
| CN(C)c1nccc(-c2cnc3ncccn23)n1 | FLT3 D835V | binding |  | 1 µM | 68 |
| CN1CCN(c2ccc(Nc3nccc(-c4cccc([N+](=O)[O-])c4)n3)cc2C(F)(F)F)CC1 | FLT3 D835V | binding |  | 10 µM | 0 |
| Cc1cnc(Nc2ccc(C(=O)N3CCC(N4CCCC4)CC3)cc2)nc1-c1cc2ccccc2s1 | FLT3 N841I | binding | competition with immobilised ligand | 1 µM | 0 |
| COc1cnc(Nc2cccc(S(N)(=O)=O)c2)nc1N1CCN(c2ccccc2)C(=O)C1 | FLT3 K663Q | binding | competition with immobilised ligand | 1 µM | 87 |
| N[C@H]1CCN(c2nccc(-c3cnn4ncccc34)n2)C1 | FLT3 K663Q | binding |  | 1 µM | 100 |
| COc1cnc(Nc2cccc(S(N)(=O)=O)c2)nc1N1CCN(c2ccccc2)CC1 | FLT3 | binding | competition with immobilised ligand | 1 µM | 36 |
| O=C(c1ccc(Nc2ncc(Cl)c(-c3cc4ccccc4s3)n2)cc1)N1CCC(N2CCCC2)CC1 | FLT3 D835V | binding | competition with immobilised ligand | 1 µM | 1.3 |
| CC(=O)N1CCC(c2ccc(C(=O)NC(=N)N)cc2C(F)(F)F)CC1 | FLT3 K663Q | cell-free assay | competition with immobilised ligand | 1 µM | 100 |
| c1cnn2ncc(-c3ccnc(N4CCC45COC5)n3)c2c1 | FLT3 D835V | binding |  | 1 µM | 20 |
| CN(C)C(=O)Cn1cc(-c2nc(C3(c4ccc(-c5cnc(N)nc5)cc4)CC3)no2)cn1 | Receptor-type tyrosine-protein kinase FLT3 (FLT3, Homo sapiens, UniProt P36888, D835V/ITD) | cell-free assay | competition with immobilised ligand | 1 µM | 89 |
| F[C@@H]1CCN(c2nccc(-c3cnn4ncccc34)n2)C1 | FLT3 autoinhibited | binding |  | 1 µM | 100 |
| CN(C)C(=O)Cn1cc(-c2nc([C@@](C)(c3ccc(-c4cnc(N)nc4)cc3)C3CC3)no2)cn1 | FLT3 | cell-free assay | competition with immobilised ligand | 1 µM | 97 |
| C[C@H]1CCN(c2nccc(-c3cnn4ncccc34)n2)C1 | FLT3 | binding |  | 1 µM | 81 |
| O=C(NCCCN1CCOCC1)c1ccc(Nc2ncc(Cl)c(-c3ccc(Cl)s3)n2)cc1 | FLT3 K663Q | binding | competition with immobilised ligand | 1 µM | 2 |
